This is an account of results in article PMC11223151 (ACS Omega, 2024).

≈ marks a conversion by molar mass, not a printed value.

Common to all, as to format: cell-based
One data set relates to human lymphocytes. Briefly: Comet assay. Put shortly:
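Freshly isolated human lymphocytes from fresh blood were exposed to test compound at 40–0.078 μg/mL. Controls were 20% DMSO (positive) and normal saline (negative). Cells in low-melting agarose went onto slides precoated with normal-melting agarose, then cold lysis overnight, alkaline unwinding at pH >13, and electrophoresis for 30 min at 300 mA, 24 V. Slides were neutralised at pH 7.5 and ethidium bromide-stained. Tail length and head diameter were scored by fluorescence microscopy, damage index by formula, reported as mean ± SD of 3–5 experiments.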

In the next data set the test system is Vero cell line. Nature of the data set: MTT assay, cytotoxicity on Vero. The conditions noted are these: Chlorocebus sabaeus, 48 h, read-out: IC50 Vero cell line. A general note: Tetrazolium assays rely on reduction of a dye to a coloured formazan, in cell work by metabolically active cells.
A further data set relates to MCF-7 cell line. Briefly: MTT assay, anticancer activity on MCF-7 cell line. The settings on record: Homo sapiens, MCF7, 48 h.

On to `C[S+](C)[O-]` [20% DMSO, Dimethyl sulfoxide], for which, in the data set with human lymphocytes (positive control, 20%), the damage index is reported as 45, the fragmentation % was found to be 100% and the genetic damage index is 1.8.

As to `COc1cc(/C=C/C(=O)CC(=O)/C=C/c2ccc(O)c(OC)c2)ccc1O` [curcumin], the damage index in the data set on human lymphocytes (0.078 μg/mL), in the data set on human lymphocytes (0.156 μg/mL), in the data set on human lymphocytes (0.3125 μg/mL), in the data set on human lymphocytes (0.625 μg/mL), in the data set with human lymphocytes (1.25 μg/mL) and in the data set on human lymphocytes (2.5 μg/mL) was 0 throughout. Besides, the damage index in the data set on human lymphocytes (5 μg/mL) was determined as 0; in the data set with human lymphocytes (10 μg/mL), 1; in the data set on human lymphocytes (20 μg/mL), 2; in the data set on human lymphocytes (40 μg/mL), 3. For the same compound, the fragmentation % in the data set with human lymphocytes (0.078 μg/mL), in the data set on human lymphocytes (0.156 μg/mL), with human lymphocytes (0.3125 μg/mL), in the data set on human lymphocytes (0.625 μg/mL), in the data set with human lymphocytes (1.25 μg/mL) and in the data set on human lymphocytes (2.5 μg/mL) was 0% throughout. In addition, the fragmentation % in the data set with human lymphocytes (5 μg/mL) was 0%; in the data set on human lymphocytes (10 μg/mL) it was 4%; in the data set with human lymphocytes (20 μg/mL), 8%; in the data set with human lymphocytes (40 μg/mL) it was 12%. The genetic damage index in the data set with human lymphocytes (0.078 μg/mL), in the data set on human lymphocytes (0.156 μg/mL), in the data set with human lymphocytes (0.3125 μg/mL), in the data set on human lymphocytes (0.625 μg/mL), with human lymphocytes (1.25 μg/mL) and in the data set with human lymphocytes (2.5 μg/mL) was 0 throughout. In addition, the genetic damage index in the data set with human lymphocytes (5 μg/mL) stood at 0; in the data set on human lymphocytes (10 μg/mL) it was 0.04; with human lymphocytes (20 μg/mL), 0.08; in the data set with human lymphocytes (40 μg/mL), 0.12. In addition, the “mean tail length n = 25” value in the data set on human lymphocytes (0.078 μg/mL) worked out at 0.36 ± 0.47; with human lymphocytes (0.156 μg/mL) it was 0.46 ± 0.38; in the data set on human lymphocytes (0.3125 μg/mL), 0.57 ± 0.22; in the data set with human lymphocytes (0.625 μg/mL) it was 0.54 ± 0.28; in the data set on human lymphocytes (1.25 μg/mL), 0.68 ± 0.35; in the data set on human lymphocytes (2.5 μg/mL), 0.68 ± 0.74. Further, the “mean tail length n = 25” value stood at 1.14 ± 0.72 in the data set with human lymphocytes (5 μg/mL), 1.28 ± 0.28 with human lymphocytes (10 μg/mL), 1.31 ± 0.74 in the data set on human lymphocytes (20 μg/mL) and 1.86 ± 0.73 in the data set on human lymphocytes (40 μg/mL). For the same compound, the values for the 50% inhibitory concentration (IC50) in the data set with Vero cell line and in the data set with MCF-7 cell line (read-out: IC50 MCF7 cell line) were 23.2 µg/mL (≈ 63 µM) and 11.5 µg/mL (≈ 31.1 µM), respectively. The inhibition at 40 µg/mL in the data set on MCF-7 cell line (read-out: percentage inhibition against MCF7 cell line) was found to be 64%.

As usually defined, the IC50 is the point on the concentration scale where inhibition reaches its midpoint. For orientation: inhibition means the relative decrease from the control value, in per cent.
